Source: PubChem (several laboratories)
iPSC survival up = enhancers of human iPSC single-cell survival; hiPSC single-cell survival, ATPlite luminescence; 100% = ROCK inhibitor wells, 0% = DMSO; survival enhancement, % at 20 µM; hit rate 0.044% among 360,000; AID 602274; in the data active = survival enhancement above about 18%;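 also: cells exposed to compounds for 16 hours before the ATP read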
CHOP inh = blocks CHOP induction under ER stress | CHO-K1 CHOP-promoter luciferase, tunicamycin-induced, 15-18 h | inhibition, % at 10 µM | hit rate 3.8% among 220,000;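 active = compounds that reduced the stress-induced luciferase reporter signal by more than about 70% of percent inhibition, limit read from the data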;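 also: 0% = tunicamycin plus vehicle and 100% = wells without tunicamycin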
CHOP UPR activ = apoptotic UPR (CHOP) activation; CHO-CHOP luciferase reporter, luminescence; percent of tunicamycin response over DMSO baseline; activation, % at 10 µM; hit rate 0.34% among 330,000; AID 449763;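 active = at 10 µM dose, activation of 40% or more, normalized to positive control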;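 also: 100% = tunicamycin at 10 µg/mL and 0% = DMSO alone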
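Dosing – one dose, 10 µM in 0.5% DMSO · System – CHO-CHOP cells, stable luciferase reporter of PERK-eIF2a-CHOP signalling · Input – 500 cells/well · Control set – tunicamycin 10 µg/mL final as positive, DMSO-only wells as negative · Timing – 6 h compound treatment, 37 °C · Measure – % activation vs tunicamycin · Technique – luminescence read with Steady-Glo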
Cardio protect = protects H9c2 cardiomyocytes from peroxide injury | H2O2 injury protection, ATPLite, 2 h | hit rate 0.63% among 360,000 | AID 588492 | protection from H2O2 cell death, % at 20 µM;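 active = compounds giving at least 50% protection of heart cells from peroxide-induced death in the single-dose screen, raw or plate-pattern-corrected value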;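 also: 0% = DMSO wells with peroxide and 100% = DMSO wells without peroxide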
UPR XBP1 act = adaptive UPR (XBP1) activation. CHO-XBP1 luciferase reporter, IRE1-XBP1 UPR activation, luminescence; percent of tunicamycin response, DMSO as zero. hit rate 0.33% among 330,000. activation, % at 20 µM;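 active = versus positive control, 20 µM dose yields 30% or more activation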;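 also: 100% = tunicamycin at 10 µg/mL and 0% = DMSO only wells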
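Test system: CHO-XBP1 luciferase reporter cells | Buffer or medium: Serum-containing F12 medium, 10% FBS | Schedule: 6 h compound exposure at 37 °C, 5% CO2 | Detection: Steady-Glo luciferase glow luminescence, 10 min after reagent addition | Read-out basis: Activation, % of tunicamycin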
* marks the source's active call; other numbers are inactive results; x = no result given; ! = repeats disagree. The sample as a whole holds a higher share of hits than the screen did.

SMILES | iPSC survival up | CHOP inh | CHOP UPR activ | Cardio protect | UPR XBP1 act
COc1ccc([C@@H]2C[C@@H](c3ccccc3)Oc3c(C)ccc(C(C)C)c32)cc1 | x | x | -1.5 | x | -2.1
Cc1ccc(NC(=O)c2oc3ccc(S(=O)(=O)N4CCOCC4)cc3c2C)c(C)c1 | 0.5 | -4.5 | -1.6 | 2.8 | -4.6
CCOC(=O)c1cc(-c2ccc(/C=N\n3cnnc3)o2)ccc1Cl | 5.6 | 27.4 | 0.0 | 66.7* | 3.0
C=Cc1ccc(CC2(C)C(=O)Nc3ccc(-c4cccnc4)cc32)cc1 (stereo not given) | -2.3 | x | x | 4.3 | x
O=C(Nc1cccc(C(F)(F)F)c1)c1csc(-c2ccncc2)n1 | -2.0 | 21.1 | -1.1 | 4.0 | -3.6
CC1CCCN(C(=O)Cc2cn(Cc3cccc(Cl)c3)c3ccccc23)C1 (stereo not given) | 0.2 | 75.8* | -0.7 | -9.7 | 0.2
CCc1ccc(C(O)c2ncc(-c3cccc(OC)c3)[nH]2)cc1 (stereo not given) | -0.7 | x | x | -17.8 | x
CCOc1ccc(Nc2ncnc3c2cnn3-c2ccccc2)cc1 | 0.2 | 101.1* | 6.9 | -14.4 | 3.3
Cc1ncc(N=Nc2ccccc2Cl)c(-c2ccccc2)n1 | 3.2 | -16.3 | 1.3 | -6.9 | -2.3
O=C(Cn1cc2c(n1)CCCC2)NC1CCN(Cc2ccccc2)CC1 | 0.9 | 82.2* | 1.4 | 7.6 | 1.2
CCn1nccc1NC(=O)c1csc([C@@H]2O[C@H](CO)[C@H](O)[C@H](O)[C@H]2O)n1 | 6.0 | x | x | 3.1 | x
CCNc1nc(NC(C)C)nc(NS(=O)(=O)c2ccc(C)cc2)n1 | -1.1 | x | -0.4 | 2.1 | -3.0
CC1CCCCN1c1nc(-c2ccncc2)nc2ccccc12 (stereo not given) | 0.4 | 76.5* | 3.2 | -3.7 | 6.0
Brc1ccc2ncnc(NCc3ccccc3)c2c1 | 3.8 | 86.6* | 0.4 | -36.7 | -1.2
C(=N\N1CCN(C2c3ccccc3-c3ccccc32)CC1)/c1ccncc1 | -0.5 | 83.4* | -1.8 | -14.7 | -3.1
O=C(Nc1cccc(C(F)(F)F)c1)N(Cc1ccc(Cl)cc1)CC(O)C(F)(F)F (stereo not given) | 2.9 | 74.2* | -0.5 | -34.8 | 0.9
O=C(NCC1CCCO1)c1ccc(Br)c(S(=O)(=O)N2CCOCC2)c1 (stereo not given) | 0.1 | x | 0.9 | 6.3 | -3.2
COc1cccc(Nc2nc(-c3sc(N)nc3C)cs2)c1 | -1.0 | 13.8 | 9.1 | 63.2* | 0.0
O=C(NCc1ccco1)c1ccc(Cn2c(=O)c3sccc3n(Cc3cccc(F)c3)c2=O)cc1 | 4.1 | 72.2* | -0.7 | 0.6 | -0.8
O=C(COC(=O)/C=C/c1cn(-c2ccccc2)nc1-c1ccc2c(c1)OCCO2)NC1CCS(=O)(=O)C1 (stereo not given) | 2.0 | -19.6 | 1.7 | 56.8* | 5.8
COc1cc2nc3c4ccccc4n(CC#N)c3nc2cc1OC | x | 46.4 | 0.2 | x | 10.4
CC(C)NC(=O)Nc1ccc2c(c1)C(=O)N([C@H](C)CO)C[C@H](C)[C@@H](CN(C)S(=O)(=O)c1ccc(F)cc1)O2 | -0.8 | x | 0.3 | 10.2 | 0.4
Nc1[nH]c(C(=O)c2ccccc2)c(-c2cccnc2)c1C(=O)NCCc1ccc(Cl)cc1Cl | -0.2 | x | x | x | x
Cc1cc(C)nc(Nc2ncc(O)n2-c2ccc(C)c(Cl)c2)n1 | 2.2 | 80.0* | 2.4 | -5.5 | 0.7
Nc1[nH]c(C(=O)c2ccccc2)c(-c2ccc(Br)cc2)c1C(=O)c1ccc(Br)cc1 | -0.6 | x | x | x | x
SMILES | iPSC survival up | CHOP inh | CHOP UPR activ | Cardio protect | UPR XBP1 act
CN(C(=O)c1ccccc1)C(=O)c1ccccc1 | 2.0 | x | x | 3.6 | x
CC(C)NC(=S)NC(=O)/C=C/c1cccc2ccccc12 | 0.3 | 86.5* | -0.7 | -6.0 | -2.5
C[C@@H]1CN([C@@H](C)CO)C(=O)CCCn2nncc2CO[C@@H]1CN(C)C(=O)Nc1ccc2c(c1)OCO2 | 4.6 | x | x | 2.1 | x
COc1cccc(Oc2cn[nH]c2-c2ccc(O)cc2O)c1 | -0.5 | x | 0.7 | -7.7 | -2.0
COc1ccc2c(c1)c1nc3ccccc3nc1n2Cc1ccc(OC)c(OC)c1 | -1.2 | 84.7* | x | 1.4 | x
O=[N+]([O-])c1ccc(-c2nc(Nc3ccc(O)cc3)c3ccccc3n2)cc1 | -0.3 | x | 4.1 | 51.7* | 24.1
CCN(CC)C(=O)c1cccc(-c2csc(C(O)c3cccc(OC)c3)n2)c1 (stereo not given) | -0.9 | x | x | -5.9 | x
COc1cccc(Nc2nnc(SCn3nnc4ccccc4c3=O)s2)c1 | 0.1 | 23.0 | 0.0 | 11.3 | -0.3
COc1ccc(CN(C)C(=O)c2cccc(S(=O)(=O)N3CCCc4ccccc43)c2)c(OC)c1OC | -2.6 | x | x | -2.6 | x
CCCCn1c(SCc2cccc([N+](=O)[O-])c2)nc2ccsc2c1=O | -1.3 | 58.2 | 2.5 | 1.4 | -0.3
Cc1c(O)ccc(/C(Cc2ccc3ccccc3n2)=N\N)c1O | -0.4 | 11.3 | 6.0 | 63.2* | 2.1
CC1CCCC(C)N1/N=C/c1ccc(O)c(O)c1 (stereo not given) | -0.7 | x | -0.2 | 41.7 | 1.4
CCCCCCn1cc(CN2CC(N3CCCC3)CS2(=O)=O)nn1 (stereo not given) | -0.6 | x | x | x | x
Oc1c(C(Nc2cccc(C(F)(F)F)c2)c2cccnc2)ccc2cccnc12 (stereo not given) | -0.9 | -66.6 | -1.1 | 58.9* | -4.1
CNc1nc(Cl)nc(NC(C)(C)C)n1 | 17.3* | 20.0 | 1.3 | 10.0 | 1.5
CC(=O)c1ccc(NC(=S)N2CCN(CCN3C(=O)c4cccc5cccc(c45)C3=O)CC2)cc1 | -2.7 | -28.1 | -1.5 | 8.1 | -2.4
COc1ccc(Cl)cc1Cn1c(C)c(C(=O)NCc2ccc3c(c2)OCCO3)sc1=O | 0.3 | x | x | 0.0 | x
O=[N+]([O-])c1nn(-c2ccc3c(c2)OCCO3)n(O)c1=NCc1ccccc1Cl | 0.0 | -12.5 | 2.9 | -6.0 | -4.1
CCCc1c(-c2ccc(F)cc2)ncn1Cc1ccccc1OC | 0.2 | x | x | x | x
CCOc1cccc(-c2nn(-c3ccccc3)cc2/C=C(/C#N)C(=O)NCCCn2ccnc2)c1 | -0.4 | 95.0* | 8.0 | -26.9 | 11.9
O=C(Cc1n[nH]c(=O)c2ccccc12)OCC(=O)c1ccc(F)cc1 | -0.3 | x | -0.2 | 42.0 | -1.9
NS(=O)(=O)c1ccc(NC(=S)N2CCN(c3ccc(Cl)c(Cl)c3)CC2)cc1 | 2.7 | 87.2* | 6.8 | -8.4 | 2.5
CCCn1c(SCC(=O)NCCc2ccccc2)nnc1-c1ccccn1 | 0.7 | 28.7 | -2.6 | 12.0 | -0.4
O=C(CSc1nnc(Cc2csc(Nc3cccc(Cl)c3)n2)o1)N1CCc2ccccc21 | 7.0 | 89.4* | -2.4 | -19.0 | -1.2
O=C1CSC2=NCN(c3ccc4c(c3)OCO4)CN12 | -0.4 | 94.4* | 1.0 | 3.4 | -0.6
Cc1ccc(S(=O)(=O)/N=C2\C=C(Nc3ccc(O)cc3)C(=O)c3ccccc32)cc1 | -0.6 | x | -1.9 | -12.7 | -7.0
O=S1(=O)c2ccccc2N=NN1Cc1ccc(Cl)c(Cl)c1 | x | -45.5 | 0.9 | x | -0.1
